Reference: ChEMBL document CHEMBL1143284, “Synthesis of riccardin C and its seven analogues. Part 1: The role of their phenolic hydroxy groups as LXRalpha agonists” (Bioorg Med Chem Lett, 2009)
Calls of active or inactive are those of the source. The calls are words filed in the database; no cut-off is given here.

Biological target: T1, Oxysterols receptor LXR-alpha (Homo sapiens) (UniProt Q13133)
T1 sequence (whole entry): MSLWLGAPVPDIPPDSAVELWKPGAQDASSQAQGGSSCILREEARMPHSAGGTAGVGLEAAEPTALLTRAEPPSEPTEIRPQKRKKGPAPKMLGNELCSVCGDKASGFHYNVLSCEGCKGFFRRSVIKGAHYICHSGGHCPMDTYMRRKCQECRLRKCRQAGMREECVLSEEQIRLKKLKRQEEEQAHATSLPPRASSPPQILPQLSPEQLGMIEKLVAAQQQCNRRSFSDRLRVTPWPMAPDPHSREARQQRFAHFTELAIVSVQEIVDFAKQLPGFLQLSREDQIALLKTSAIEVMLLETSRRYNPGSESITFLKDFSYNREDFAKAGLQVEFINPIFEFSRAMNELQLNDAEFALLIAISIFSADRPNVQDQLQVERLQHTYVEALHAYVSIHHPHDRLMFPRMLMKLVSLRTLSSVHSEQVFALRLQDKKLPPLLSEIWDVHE
Experiment: Agonist activity at full length LXRalpha expressed in african green monkey COS1 cells co-transfected with RXRalpha assessed as increase in LXR-response element driven luciferase reporter gene transactivation at 10 to 30 uM after 24 hrs
Conditions: COS-1

| SMILES | Activity |
| --- | --- |
| COc1ccc2c(c1)CCc1ccc(cc1)Oc1cc(ccc1OC)CCc1ccc-2c(OC)c1 | inactive |
| COc1ccc2c(c1)CCc1ccc(cc1)Oc1cc(ccc1O)CCc1ccc-2c(OC)c1 | inactive |
| COc1ccc2c(c1)CCc1ccc(cc1)Oc1cc(ccc1O)CCc1ccc-2c(O)c1 | inactive |
| COc1ccc2cc1Oc1ccc(cc1)CCc1cc(O)ccc1-c1ccc(cc1O)CC2 | inactive |
| COc1ccc2cc1Oc1ccc(cc1)CCc1cc(O)ccc1-c1ccc(cc1OC)CC2 | inactive |
| COc1ccc2c(c1)CCc1ccc(cc1)Oc1cc(ccc1OC)CCc1ccc-2c(O)c1 | inactive |
| COc1cc2ccc1-c1ccc(O)cc1CCc1ccc(cc1)Oc1cc(ccc1O)CC2 | inactive |

Biological target: T2, Oxysterols receptor LXR-beta (Homo sapiens) (UniProt P55055)
T2 sequence (whole entry): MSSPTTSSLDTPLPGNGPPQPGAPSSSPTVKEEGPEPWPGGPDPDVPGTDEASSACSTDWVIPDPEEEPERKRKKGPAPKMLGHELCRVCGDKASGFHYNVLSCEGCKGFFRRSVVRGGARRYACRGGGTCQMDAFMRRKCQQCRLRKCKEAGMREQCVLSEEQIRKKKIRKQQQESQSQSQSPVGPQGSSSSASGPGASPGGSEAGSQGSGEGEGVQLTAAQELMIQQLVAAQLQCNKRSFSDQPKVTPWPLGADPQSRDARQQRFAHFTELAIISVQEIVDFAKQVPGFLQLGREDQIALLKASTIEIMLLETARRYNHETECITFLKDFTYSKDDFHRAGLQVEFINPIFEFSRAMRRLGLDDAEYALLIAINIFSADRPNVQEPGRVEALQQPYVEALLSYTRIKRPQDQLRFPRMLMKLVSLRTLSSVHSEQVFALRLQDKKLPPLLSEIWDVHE
Experiment: Agonist activity at full length LXRbeta expressed in african green monkey COS1 cells co-transfected with RXRalpha assessed as increase in LXR-response element driven luciferase reporter gene transactivation at 10 to 30 uM after 24 hrs
Conditions: COS-1

| SMILES | Activity |
| --- | --- |
| COc1ccc2c(c1)CCc1ccc(cc1)Oc1cc(ccc1OC)CCc1ccc-2c(OC)c1 | inactive |
| COc1ccc2c(c1)CCc1ccc(cc1)Oc1cc(ccc1O)CCc1ccc-2c(OC)c1 | inactive |
| COc1ccc2c(c1)CCc1ccc(cc1)Oc1cc(ccc1O)CCc1ccc-2c(O)c1 | inactive |
| COc1ccc2cc1Oc1ccc(cc1)CCc1cc(O)ccc1-c1ccc(cc1O)CC2 | inactive |
| COc1ccc2cc1Oc1ccc(cc1)CCc1cc(O)ccc1-c1ccc(cc1OC)CC2 | inactive |
| COc1ccc2c(c1)CCc1ccc(cc1)Oc1cc(ccc1OC)CCc1ccc-2c(O)c1 | inactive |
| COc1cc2ccc1-c1ccc(O)cc1CCc1ccc(cc1)Oc1cc(ccc1O)CC2 | inactive |

Biological target: T2, Oxysterols receptor LXR-beta (Homo sapiens)
Experiment: Activation of full length LXRbeta expressed in african green monkey COS7 cells co-transfected with RXRalpha assessed as increase in LXR-response element driven luciferase reporter gene transactivation after 24 hrs
Assay type: cell-based
Conditions: COS-7
How it was run: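 Transient LXR/RXRα luciferase reporter assay in COS cells with β-galactosidase as internal control. Cells treated 24 h with test compounds at 10 or 30 μM, or TO901317 at 100 nM, in the presence of compactin to deplete endogenous LXR ligands. Luciferase activity in cell extracts normalized to β-galactosidase and expressed as fold induction over vehicle-treated cells.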

| SMILES | Activity |
| --- | --- |
| Oc1ccc2c(c1)CCc1ccc(cc1)Oc1cc(ccc1O)CCc1ccc-2c(O)c1 | inactive |
